The subject of data set [1] is Mus musculus. As to the kind of experiment: Antidepressant activity in ICEM:CET (SPF Caw) mouse assessed as antagonism of reserpine-induced hypothermia at 25 mg/kg, po administered via gavage 30 mins before reserpine challenge measured 4 hrs after reserpine treatment. It counts as functional, organism-based. Also noted: dose 25 mg/kg. In a few lines:
(§1)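 Male mice, 18-22 g, groups of ten, housed the evening before with a 9-h fast and water until 2 h before testing. Gavage dosing at 25 mg/kg in 0.5% Methocel, 30 min before reserpine 2.5 mg/kg ip in 0.5% acetic acid. Read blind: blepharospasm scored (Rubin scale) at 1 h, rectal thermocouple temperature at 4 h.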

The test system of data set [2] is Mus musculus. As to the kind of experiment: Antidepressant activity in ICEM:CET (SPF Caw) mouse assessed as antagonism of reserpine-induced blepharospasm at 25 mg/kg, po administered via gavage 30 mins before reserpine challenge measured 1 hr after reserpine treatment. Also noted: dose 25 mg/kg. It counts as functional, organism-based. The essentials:
as §1

The nature of data set [3]: (§2) Orientative acute toxicity in po dosed ICEM:CET (SPF Caw) mouse administered via gavage measured for 60 mins after drug dosing by Irwin's test. In kind it is organism-based. The following applies: ICEM:CET (SPF Caw), in vivo. In a few lines:
(§3)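 Male ICEM:CET (SPF Caw) mice, 18-22 g. Oral gavage, suspended or dissolved in 0.5% Methocel at 0.1 mL/10 g body weight. Doses of at least 25, 50, 100, 200, 400 and 800 mg/kg, four animals per dose. Animals were observed closely for 60 min after dosing during Irwin's symptomatologic test, and an approximate LD50 was estimated.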

The test system of data set [4] is Mus musculus. As to the kind of experiment: Antidepressant activity in po dosed ICEM:CET (SPF Caw) mouse assessed as antagonism of reserpine-induced hypothermia administered via gavage 30 mins before reserpine challenge measured 4 hrs after reserpine treatment. It counts as functional. In a few lines: (§4)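 Groups of ten male mice (18-22 g), fasted 9 h with water until 2 h pre-test. Oral gavage in 0.5% Methocel at doses below the 25 mg/kg screen, 30 min before reserpine 2.5 mg/kg ip. Blepharospasm scored blind at 1 h, rectal temperature at 4 h. ED50 estimated by eye-fit linear plots on semilogarithmic paper.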

Data set [5] concerns Mus musculus. As to the kind of experiment: Antidepressant activity in po dosed ICEM:CET (SPF Caw) mouse assessed as antagonism of reserpine-induced blepharospasm administered via gavage 30 mins before reserpine challenge measured 1 hr after reserpine treatment. In kind it is functional. In a few lines: as §4
The test system of data set [6] is Mus musculus. As to the kind of experiment: Anticonvulsant activity in po dosed ICEM:CET (SPF Caw) mouse assessed as antagonism of pentylenetetrazole-induced flexor-extensor tonic convulsions administered via gavage 30 mins before pentylenetetrazole challenge. It counts as functional. The essentials: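 Male mice, 18-22 g, dosed orally by gavage in 0.5% Methocel (0.1 mL/10 g), starting at a 50 mg/kg screening dose, then graded doses. Pentylenetetrazole 130 mg/kg ip given 30 min later. Ten mice per dose and for controls. Dose preventing flexor-extensor tonic convulsions in 50% of animals read from dose-response curves (ED50).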

For data set [7], the system named is Mus musculus. Described as §2. The following applies: in vivo, 1 h. In kind it is organism-based. The essentials:
as §3

[8] abbreviates: Mus musculus, ICEM:CET(SPF Caw), po, read-out: ED50.

The structures appear in SMILES notation. Calls of active or inactive are those of the source. No cut-off for these calls is given here. A value given as a limit tells only on which side of the number the result lay.

Take `CC(C)(C)N1CC(N2c3ccccc3Sc3ccccc32)C1`: the result with Mus musculus [1] and with Mus musculus [2] was inactive.

As to `c1ccc2c(c1)COc1ccccc1N2C1CNC1`, the outcome in the data set on Mus musculus [1] and in the data set with Mus musculus [2] was inactive.

In the case of `c1ccc2c(c1)CCc1ccccc1N2CC1CNC1`, the result with Mus musculus [1] and with Mus musculus [2] was inactive.

As to `CC(C)N1CC(CN2c3ccccc3CCc3ccccc32)C1`, the outcome in the data set with Mus musculus [1] and with Mus musculus [2] was inactive.

For `CC(C)(C)N1CC(N2c3ccccc3Sc3ccc(C(F)(F)F)cc32)C1`, the outcome in the data set with Mus musculus [1] and with Mus musculus [2] was inactive.

As for `CC(C)N1CC(N2c3ccccc3CCc3ccccc32)C1`, the outcome in the data set on Mus musculus [1] and with Mus musculus [2] was inactive.

Consider `CC(C)(C)N1CC(N2c3ccccc3Sc3ccc(Cl)cc32)C1`, for which the result in the data set on Mus musculus [1] and in the data set with Mus musculus [2] was inactive.

Regarding `CC(C)(C)N1CC(N2c3ccccc3CCc3ccc(Cl)cc32)C1`, the result in the data set on Mus musculus [1] and in the data set with Mus musculus [2] was inactive.

In the case of `CC(C)(C)N1CC(N2c3ccccc3COc3ccccc32)C1`, the result in the data set with Mus musculus [1] and with Mus musculus [2] was inactive.

With `CC(C)(C)N1CC(N2c3ccccc3C=Cc3ccccc32)C1`, the result with Mus musculus [1] and in the data set with Mus musculus [2] was inactive.

For the compound `CC(C)N1CC(CN2c3ccccc3COc3ccccc32)C1`, the result in the data set on Mus musculus [1] and with Mus musculus [2] was inactive.

Regarding `c1ccc2c(c1)COc1ccccc1N2CC1CNC1`, the result in the data set on Mus musculus [1] and in the data set on Mus musculus [2] was inactive.

As to `c1ccc2c(c1)Sc1ccccc1N2C1CNC1`, the result with Mus musculus [1] and in the data set on Mus musculus [2] was inactive.

For `c1ccc2c(c1)CCc1ccccc1N2C1CNC1`, the outcome in the data set with Mus musculus [1] and with Mus musculus [2] was inactive.

The term LD50 denotes the dose at which mortality reaches 50%. The low end stands for greater toxicity, the high end for lower toxicity. What is called ED50 is the dose that gives a 50% effect, or the effect in half of the subjects. In turn, `CN(C)C1CN(C2c3ccccc3CCc3ccccc32)C1` gave an LD50 at 1 h in data set [3] of 400 mg/kg. For the same compound, the values for the ED50 in the data set on Mus musculus [4] (setting [8]), in the data set on Mus musculus [5] (setting [8]) and in the data set on Mus musculus [6] (setting [8]) were 12.5 mg/kg, 7 mg/kg and 21.5 mg/kg, respectively.

The compound `CNC1CN(C2c3ccccc3COc3ccccc32)C1.O=C(O)/C=C/C(=O)O` (single isomer, unassigned; (-)) had an LD50 in the data set with Mus musculus [7] of 100 mg/kg. The ED50 in the data set with Mus musculus [4] was 14.1 mg/kg; in the data set on Mus musculus [5], 1.3 mg/kg; in the data set with Mus musculus [6], above 50 mg/kg.

In data set [3], `c1ccc2c(c1)CCc1ccccc1C2N1CCNCC1` came in with an LD50 at 1 h of 50 mg/kg. In addition, the ED50 is above 25 mg/kg with Mus musculus [4] (setting [8]), 24 mg/kg with Mus musculus [5] (setting [8]) and above 50 mg/kg in the data set on Mus musculus [6] (setting [8]).

In data set [3], `CN(C)C1CN(C2c3ccccc3CSc3ccccc32)C1` (stereo unspecified) showed an LD50 at 1 h of 400 mg/kg. Besides, the figures for the median effective dose (ED50) with Mus musculus [4] (setting [8]), in the data set on Mus musculus [5] (setting [8]) and with Mus musculus [6] (setting [8]) were above 25 mg/kg, above 25 mg/kg and 19 mg/kg, respectively.

For the compound `CN1CC(N2c3ccccc3CCc3ccccc32)C1`, the result in the data set with Mus musculus [1] and in the data set on Mus musculus [2] was inactive.

Take `CC(C)(C)N1CC(N2c3ccccc3CCc3ccccc32)C1`: the outcome with Mus musculus [1] and with Mus musculus [2] was inactive.

`CN(C)CCC=C1c2ccccc2CCc2ccccc21.Cl` [AMITRIPTYLINE HYDROCHLORIDE] displayed an LD50 at 1 h in data set [3] of 100 mg/kg. In addition, the ED50 in the data set with Mus musculus [4] (setting [8]) amounted to 6.6 mg/kg; in the data set on Mus musculus [5] (setting [8]), 1.3 mg/kg; in the data set with Mus musculus [6] (setting [8]) it was 8 mg/kg.

Regarding `CC(C)N1CC(N2c3ccccc3COc3ccccc32)C1`, the result with Mus musculus [1] and in the data set with Mus musculus [2] was inactive.

For `CN(C)C1CN(C2c3ccccc3C3(CC3)c3ccccc32)C1`, in data set [3], the LD50 at 1 h worked out at 200 mg/kg. Moreover, the figures for the ED50 in the data set with Mus musculus [4] (setting [8]), in the data set with Mus musculus [5] (setting [8]) and in the data set with Mus musculus [6] (setting [8]) were 16.5 mg/kg, 7.2 mg/kg and 24.3 mg/kg, respectively.

`c1ccc2c(c1)CCc1ccccc1C2N1CC(n2ccnc2)C1` returned an LD50 at 1 h in data set [3] of 200 mg/kg. The ED50 was above 25 mg/kg in the data set with Mus musculus [4] (setting [8]), above 25 mg/kg in the data set with Mus musculus [5] (setting [8]) and 17.7 mg/kg in the data set on Mus musculus [6] (setting [8]).

In data set [3], `CN(CC(=O)c1ccccc1)C1CN(C2c3ccccc3CCc3ccccc32)C1` registered a 50% lethal dose (LD50) at 1 h above 800 mg/kg. For the same compound, the 50% effective dose (ED50) is above 25 mg/kg in the data set with Mus musculus [4] (setting [8]), 15 mg/kg with Mus musculus [5] (setting [8]) and 46.8 mg/kg with Mus musculus [6] (setting [8]).

Source of the values: ChEMBL document CHEMBL3227978, “Azetidine derivatives of tricyclic antidepressant agents” (J Med Chem, 1979).
